# An excerpt weighted towards active compounds, which were near 2.1% of everything screened.
# ARNT-TACC3 inh – disruptors of human ARNT/TACC3 interaction; Q9Y6A5; AlphaScreen His-ARNT PAS-B/GST-TACC3 binding, luminescence; TACC3 fragment carries E629A point mutation; inhibition, % at 9.99 µM; actives 0.66% (n = 390,000); AID 623870;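 active = mean inhibition of replicates at least 50% and at least half of replicates each reaching 50%; inconclusive = half or more replicates reach 50% but mean below 50%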;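 also: 0% = complete ARNT plus TACC3 wells and 100% = ARNT alone without TACC3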
# ERp5 block – ERp5 (human) disulfide isomerase inhibition; Q15084; ERp5 insulin aggregation, absorbance 650 nm, 90 min; inhibition, % at 9.99 µM; actives 0.05% (n = 350,000); AID 651711;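 active = mean replicate inhibition above about 25%, with every replicate also reaching it, limit read from the data, passing the limit was not always enough; inconclusive = only one of those two criteria met; inactive = neither criterion met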
# FGF22 binding – binders of recombinant human FGF22 by thermal shift; Q9HCT0; SYPRO orange fluorescence; percent of sucrose octasulfate shift, DMSO zero; activity (Tm shift, normalised), % at 9.99 µM; actives 1.5% (n = 340,000); AID 651658;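 active = mean Tm shift, scaled 0 neutral to 100 positive control, at about 1.3% or above, every replicate too, limit read from the data; inconclusive = no clear call, values can overlap the other calls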
# Target sequence (Q9HCT0 whole entry, looked up): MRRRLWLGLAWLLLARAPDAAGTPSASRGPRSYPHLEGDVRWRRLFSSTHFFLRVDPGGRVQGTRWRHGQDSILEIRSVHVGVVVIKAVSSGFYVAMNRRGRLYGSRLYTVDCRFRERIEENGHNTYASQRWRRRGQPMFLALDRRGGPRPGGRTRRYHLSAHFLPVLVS
# PDI inh – inhibitors of human protein disulfide isomerase. P07237. PDI insulin aggregation turbidity, A650, 90 min. inhibition, % at 10 µM. actives 0.052% (n = 350,000);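 active = mean inhibition across replicates of 30% or more, whatever share of single replicates reach that level; inconclusive = mean inhibition below 30% while every single replicate reaches 30%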
# MLL AF4-AF9 inh – blocks AF4 peptide binding to human AF9; P42568; AlphaScreen, biotin-AF4 peptide binding to FLAG-AF9; inhibition, % at 10 µM; actives 0.47% (n = 350,000);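 active = every replicate reaching a set inhibition limit, whatever the replicate mean, cut at about 25% in these data; inconclusive = mean inhibition reaches that limit but some replicates miss it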;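 also: 0% = plate neutral control median and 100% = total signal loss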
# FN deposition inh – fibronectin deposition inhibition; AH1F fibroblasts, Alexa488-fibronectin deposition fluorescence, overnight; inhibition, % at 12.6 µM; actives 0.086% (n = 350,000);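 active = mean inhibition across replicates of 30% or more, regardless of how many single replicates reach that level; inconclusive = mean under 30% yet at least half of replicates reach 30%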;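 also: positive control wells lacked labelled fibronectin entirely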
#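 material = AH1F fibroblast monolayer depositing Alexa488-labelled fibronectin into matrix | amount = 10000 AH1F cells/well | buffer or medium = DMEM plus 2% serum, read in PBS | incubation = 1 h cell adhesion before compound, then overnight fibronectin incubation | detection = fluorescence at 485 nm excitation, 525 nm emission | evaluation = percent inhibition as loss of matrix-bound fibronectin fluorescence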
# ARNT Alpha ctr-1 – interferes with AlphaScreen signal, flagging false ARNT-TACC3 hits. shares compounds with ARNT-TACC3 inh. His-ARNT PASB-GST AlphaScreen artifact counter-screen, luminescence. AC50, µM (highest dose often 68 µM), without a hit: at the highest dose activity change, negative = signal decrease. actives 50% (n = 1,200). AID 651705;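 active = every separate test run was called active for a drop in luminescence, with AC50 within twice the top valid dose, actives reach about 71 µM in these data; inconclusive = the separate test runs disagree in their calls; inactive = all runs inactive, including signal change in the wrong direction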
# ARNT Alpha ctr-2 – produces AlphaScreen artifacts in ARNT-TACC3 counter-screen; AC50, µM; Dual-tagged His-ARNT PASB-GST AlphaScreen artifact counter-screen; actives 70% (n = 45); AID 720564; shares compounds with ARNT-TACC3 inh;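 active = luminescence drop, with half-maximal potency fitted within twice the sample's top valid dose, cut at about 70 µM in these data; inactive = the rest, including signal moving the wrong way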
# Active calls of the source: *; ? = inconclusive; / = no result shown.
SMILES,ARNT-TACC3 inh,ERp5 block,FGF22 binding,PDI inh,MLL AF4-AF9 inh,FN deposition inh,ARNT Alpha ctr-1,others
COc1ccc(C(=O)N2C[C@@H]3[C@H](c4ccccc42)[C@H](CO)N3Cc2ccccc2)cc1,-11,-3,-1,/,-1,/,/,
CCSc1nnc(NC(=O)c2ccccn2)s1,52*,/,/,-7,/,0,31µM*,
COC(=O)c1ccccc1-c1ccc(C(c2c(C)[nH][nH]c2=O)c2c(C)[nH][nH]c2=O)o1,60*,1,43,0,-3,/,-12%,
O=c1ccc(-c2ccc(S(=O)(=O)Nc3ccc(F)cc3)s2)n[nH]1,50*,/,0,-1,0,-2,-9%,
CC1=CC(=O)C=C(C)C1=NOS(=O)(=O)c1ccccc1,1,/,/,6,/,/,/,
Fc1ccc(/C=N/Nc2ncnc3nc[nH]c23)cc1F,52*,-4,0,-12,3,9,-11%,
Cc1cccc(Nc2nc(-c3ccccn3)cs2)n1,73*,/,/,9,/,/,47µM*,
CC(C)(CNCc1ccccc1)NS(=O)(=O)c1ccccc1,-22,-6,0,-11,-7,-3,/,
COc1ccc(N2CCN(c3nc(=S)n(-c4ccccc4)c(C)c3C(C)=O)CC2)cc1,5,-4,/,1,/,/,/,
COCCn1c(N)c(C(=O)NCc2cccs2)c2nc3ccccc3nc21,51*,/,/,2,/,/,-25%,
O=C(N/N=C/c1ccc(F)cc1)c1ccccc1,/,8,0,-6,-4,-4,/,
C[C@@H]1CN([C@H](C)CO)C(=O)c2cc(C3=CCCC3)cnc2O[C@@H]1CN(C)C(=O)c1cccnc1,-3,-2,0,/,-3,/,/,
Cc1ccc(C)c(S(=O)(=O)N2CCCOC2CNC(=O)C(=O)NCCc2ccccc2)c1 (stereo not given),-2,3,0,-2,2,2,/,
CC(=O)Nc1cccc(NC(=O)Nc2ccc(C(C)=O)cc2)c1,-13,/,/,-2,/,2,/,
O=C(CSc1ccc(-c2ccccn2)nn1)NCc1ccc(Cl)cc1,53*,2,0,7,?,2,69µM*,
Oc1ccc(CN2CCc3ccccc3C2)c2cccnc12,67*,/,/,-7,/,/,3.7µM*,
C[C@@H]1CN([C@@H](C)CO)C(=O)c2cccc(NS(=O)(=O)c3cccs3)c2O[C@H]1CN(C)S(=O)(=O)c1ccc(Cl)cc1,/,-3,0,/,-1,/,/,
CCNC(=O)C[C@H]1CC[C@@H]2[C@H](COC[C@@H](O)CN2C(=O)C2CCOCC2)O1,2,-1,0,/,-1,0,/,
O=C(CSc1ccc(-c2ccccn2)nn1)NC1CCCC1,59*,2,0,-3,-2,4,18µM*,
CC(C)CC(=O)NC(c1cccs1)c1ccc2cccnc2c1O (stereo not given),/,/,/,2,/,/,/,ARNT Alpha ctr-2=7*
CCc1ccc(C(=O)COC(=O)CNC(=O)Cc2ccccc2)cc1,-3,3,0,11,-1,5,/,
Cc1ccccc1Nc1nnc(SCC(=O)NC(=O)NCc2ccco2)s1,62*,/,/,3,/,3,-12%,
O=S(=O)([N-]c1nc2ccccc2nc1-[n+]1ccccc1)c1ccccc1,0,/,/,-20,/,/,/,
C[C@@H]1CN(C)C(=O)Cc2cc(N(C)C)ccc2O[C@@H]1CN(C)C(=O)OC(C)(C)C,/,/,/,/,/,0,/,

# High-throughput results (PubChem)
